Assay results published in ChEMBL document CHEMBL3259691, “Synthesis and cytotoxic activity of nitric oxide-releasing isosteviol derivatives” (Bioorg Med Chem Lett, 2014).

Experiments:
[1] = Cytotoxicity against mouse B16F10 cells after 48 hrs by MTT assay; format: functional, cell-based; settings: B16-F10, 48 h
Outline: (§1)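 Cells seeded in 96-well plates, exposed to compounds at various concentrations for 48 h at 37°C, 5% CO2. MTT (0.5 mg/mL) then added for 4 h, supernatant removed, formazan dissolved in DMSO, absorbance read at 570 nm. Percent inhibition of proliferation calculated per concentration; IC50 derived from dose-dependent response.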

HepG2 = assay: Cytotoxicity against human HepG2 cells after 48 hrs by MTT assay; format: functional, cell-based; settings: HepG2, 48 h; outline: as §1

Row | Compound | IC50 [1] | IC50 (HepG2)
1 | C[C@@]12CC[C@@H]3[C@@](CC[C@H]4[C@@]3(C)CCC[C@@]4(C)C(=O)NCC(=O)OCCOc3no[n+]([O-])c3S(=O)(=O)c3ccccc3)(CC(=O)O1)C2 | 3.52 µM | 
2 | C[C@@]12CC[C@@H]3[C@@](CC[C@H]4[C@@]3(C)CCC[C@@]4(C)C(=O)NCC(=O)OCCOc3no[n+]([O-])c3S(=O)(=O)c3ccccc3)(CC1=O)C2 | 2.76 µM | > 50 µM
3 | C[C@@]12CC[C@@H]3[C@@](CC[C@H]4[C@@]3(C)CCC[C@@]4(C)C(=O)NCC(=O)OCCCOc3no[n+]([O-])c3S(=O)(=O)c3ccccc3)(CC1=O)C2 | 8.06 µM | 
4 | C[C@@]12CC[C@@H]3[C@@](CC[C@H]4[C@@]3(C)CCC[C@@]4(C)C(=O)NCC(=O)OCC#CCOc3no[n+]([O-])c3S(=O)(=O)c3ccccc3)(CC1=O)C2 | 0.25 µM | 4.24 µM
5 | C[C@@]12CC[C@@H]3[C@@](CC[C@H]4[C@@]3(C)CCC[C@@]4(C)C(=O)NCC(=O)OCCCOc3no[n+]([O-])c3S(=O)(=O)c3ccccc3)(CC(=O)O1)C2 | 2.05 µM | 
6 | C[C@]12CC[C@@H]3[C@](CC[C@H]4[C@@]3(C)CCC[C@@]4(C)C(=O)NCC(=O)OCCCCOc3no[n+]([O-])c3S(=O)(=O)c3ccccc3)(C1)C(C=O)O2 (some centres not stated) | 5.21 µM | 
7 | C=C1C(=O)[C@@]2(C)CC[C@@H]3[C@]1(CC[C@H]1[C@@]3(C)CCC[C@@]1(C)C(=O)NCC(=O)OCCOc1no[n+]([O-])c1S(=O)(=O)c1ccccc1)C2 | 1.01 µM | 7.13 µM
8 | C=C1C(=O)[C@@]2(C)CC[C@@H]3[C@]1(CC[C@H]1[C@@]3(C)CCC[C@@]1(C)C(=O)NCC(=O)OCCCOc1no[n+]([O-])c1S(=O)(=O)c1ccccc1)C2 | 0.016 µM | 38.6 µM
9 | C=C[C@]12CC[C@H]3[C@@](C)(CCC[C@@]3(C)C(=O)O)[C@@H]1CC[C@](C)(COC(=O)CCC(=O)OCCOc1no[n+]([O-])c1S(=O)(=O)c1ccccc1)C2 | 1.98 µM | 6.44 µM
10 | C=C[C@]12CC[C@H]3[C@@](C)(CCC[C@@]3(C)C(=O)O)[C@@H]1CC[C@](C)(COC(=O)CCC(=O)OCCCOc1no[n+]([O-])c1S(=O)(=O)c1ccccc1)C2 | > 50 µM | 
11 | C=C[C@]12CC[C@H]3[C@@](C)(CCC[C@@]3(C)C(=O)O)[C@@H]1CC[C@](C)(COC(=O)CCC(=O)OCC#CCOc1no[n+]([O-])c1S(=O)(=O)c1ccccc1)C2 | 3.84 µM | 7.54 µM
12 | COC(=O)[C@]1(C)CCC[C@@]2(C)[C@@H]3CC[C@@]4(C)C[C@]3(CC[C@@H]21)C/C4=N\OC(=O)CCC(=O)OCCOc1no[n+]([O-])c1S(=O)(=O)c1ccccc1 |  | 30.2 µM
13 | COC(=O)[C@]1(C)CCC[C@@]2(C)[C@@H]3CC[C@@]4(C)C[C@]3(CC[C@@H]21)C/C4=N\OC(=O)CCC(=O)OCCCOc1no[n+]([O-])c1S(=O)(=O)c1ccccc1 |  | 33.4 µM
14 | COC(=O)[C@]1(C)CCC[C@@]2(C)[C@@H]3CC[C@@]4(C)C[C@]3(CC[C@@H]21)C/C4=N\OC(=O)CCC(=O)OCCCCOc1no[n+]([O-])c1S(=O)(=O)c1ccccc1 |  | 5.16 µM
15 | COC(=O)[C@]1(C)CCC[C@@]2(C)[C@@H]3CC[C@@]4(C)C[C@]3(CC[C@@H]21)C/C4=N\OC(=O)CCC(=O)OCCOCCOc1no[n+]([O-])c1S(=O)(=O)c1ccccc1 | 2.12 µM | 2.75 µM
16 | COC(=O)[C@]12CCC(C)(C)C[C@H]1[C@H]1C(=O)C=C3[C@@]4(C)C=C(C#N)C(=O)C(C)(C)[C@@H]4CC[C@@]3(C)[C@]1(C)CC2 [BARDOXOLONE METHYL] | 5.85 µM | 4.99 µM
17 | CC[C@@]1(O)C(=O)OCc2c1cc1n(c2=O)Cc2cc3ccccc3nc2-1 [CAMPTOTHECIN] | 2.78 µM | 
18 | C[C@@]12CC[C@@H]3[C@@](CC[C@H]4[C@@]3(C)CCC[C@@]4(C)C(=O)O)(CC1=O)C2 [ISOSTEVIOL] | > 100 µM | > 100 µM
